# Laboratory results reported in publication PMC6099197 (Clinical Pharmacology and Therapeutics, 2017).
# Assays:
# [1] = pKa; assay type: physicochemical
# [2] = In vitro solubility in aqueous buffered solutions and biorelevant media; assay type: physicochemical; details: for solubility at 24 h: thermodynamic from solid
# Summary of the method: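 Crystalline succinate salt of test compound (~763 mg, ~600 mg free-form equivalent) added to 250 mL of 50 mM aqueous buffer (HCl/KCl pH 2.0, acetate pH 4.5, phosphate pH 6.8 or 7.5) or FaSSIF v1 (pH 6.5, 3 mM taurocholate, 0.75 mM lecithin) or FeSSIF v1 (pH 5.0, 15 mM bile salt). Held at 37 ± 1°C with magnetic stirring. Liquid separated at 24 h and assayed by HPLC. Top tested level 2.4 mg/mL; triplicate, mean reported.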
# [3] = Food effect study A2103, single-dose PK in healthy volunteers; assay type: in vivo, human; details: single 600 mg dose
structure (smiles),measurement,setting,value
CN(C)C(=O)c1cc2cnc(Nc3ccc(N4CCNCC4)cn3)nc2n1C1CCCC1 [Ribociclib],pKa,[1]; pKa1 (base),8.6
same,pKa,[1]; pKa2 (base),5.5
same,solubility,[2]; acidic media,≤ 200000 µg/mL
same,solubility at 24 h,"[2]; aqueous buffered solution, 37 °C, pH 2, aqueous buffer",> 2400 µg/mL
same,solubility at 24 h,"[2]; biorelevant medium FaSSIF v1, 37 °C, pH 6.5, fassif",> 2400 µg/mL
same,solubility at 24 h,"[2]; biorelevant medium FeSSIF v1, 37 °C, pH 5, fessif",> 2200 µg/mL
same,half-life,"[3]; both, human, plasma, oral, 600 mg, T1/2, Geo-mean (CV% Geo-mean), fed state (high-fat, high-calorie meal)",33.6 h
same,"Tmax fed minus fasted, difference of the medians (90% CI)",[3],"1 (–2, 8) h"
